Numbering of substitutions follows the chain as printed.
What was measured:
Conditions in all cases: stereoisomer not certain
OR8I2 (Homo sapiens) = biological target: T1, OR8I2 (Homo sapiens) (UniProt Q8N0Y5)
T1 sequence (whole entry): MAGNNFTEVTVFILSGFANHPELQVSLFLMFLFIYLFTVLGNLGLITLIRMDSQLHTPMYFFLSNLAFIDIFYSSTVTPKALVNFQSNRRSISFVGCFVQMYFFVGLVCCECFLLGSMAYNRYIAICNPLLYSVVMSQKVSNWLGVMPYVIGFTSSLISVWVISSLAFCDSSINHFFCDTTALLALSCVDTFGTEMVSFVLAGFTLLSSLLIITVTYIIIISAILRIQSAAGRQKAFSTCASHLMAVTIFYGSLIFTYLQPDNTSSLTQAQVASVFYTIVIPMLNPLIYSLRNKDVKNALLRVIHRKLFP
Summary of the method: (§1)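 Each entry records the cell line, G-protein, co-transfected protein and tags used. Methods varied with the source, often transient luciferase assays in mammalian cell lines. A receptor–molecule pair is called responsive (active) if the original authors judged its signal statistically different from baseline and non-responsive (inactive) otherwise.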

OR8J1 (Homo sapiens) = biological target: T2, OR8J1 (Homo sapiens) (UniProt Q8NGP2)
T2 sequence (whole entry): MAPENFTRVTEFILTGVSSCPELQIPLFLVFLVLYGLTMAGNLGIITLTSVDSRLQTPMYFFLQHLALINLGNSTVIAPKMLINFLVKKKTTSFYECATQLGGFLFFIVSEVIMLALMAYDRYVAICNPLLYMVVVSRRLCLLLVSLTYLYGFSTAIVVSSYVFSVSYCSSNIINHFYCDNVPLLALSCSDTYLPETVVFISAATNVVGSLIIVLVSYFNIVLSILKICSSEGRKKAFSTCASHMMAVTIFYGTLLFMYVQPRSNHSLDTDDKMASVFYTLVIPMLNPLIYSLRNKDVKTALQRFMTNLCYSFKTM
Summary of the method: as §1

OR8J1 = test system: T3, OR8J1
T3 sequence (whole entry): T2 sequence (whole entry) with Y120C
Summary of the method: as §1

OR8J3 (Homo sapiens) = biological target: T4, OR8J3 (Homo sapiens) (UniProt Q8NGG0)
T4 sequence (whole entry): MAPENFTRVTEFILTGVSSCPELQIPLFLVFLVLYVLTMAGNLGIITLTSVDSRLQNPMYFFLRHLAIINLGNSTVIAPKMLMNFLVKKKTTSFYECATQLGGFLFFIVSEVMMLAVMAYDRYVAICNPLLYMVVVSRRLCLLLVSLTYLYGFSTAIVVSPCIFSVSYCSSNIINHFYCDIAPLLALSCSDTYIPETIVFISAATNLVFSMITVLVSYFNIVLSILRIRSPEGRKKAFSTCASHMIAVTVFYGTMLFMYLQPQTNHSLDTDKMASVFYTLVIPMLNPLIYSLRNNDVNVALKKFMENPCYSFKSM
Summary of the method: as §1

OR8J3 E4V = test system: T5, OR8J3 E4V
T5 sequence (whole entry): T4 sequence (whole entry) with E4V
Summary of the method: as §1

OR8K1 (Homo sapiens) = biological target: T6, OR8K1 (Homo sapiens) (UniProt Q8NGG5)
T6 sequence (whole entry): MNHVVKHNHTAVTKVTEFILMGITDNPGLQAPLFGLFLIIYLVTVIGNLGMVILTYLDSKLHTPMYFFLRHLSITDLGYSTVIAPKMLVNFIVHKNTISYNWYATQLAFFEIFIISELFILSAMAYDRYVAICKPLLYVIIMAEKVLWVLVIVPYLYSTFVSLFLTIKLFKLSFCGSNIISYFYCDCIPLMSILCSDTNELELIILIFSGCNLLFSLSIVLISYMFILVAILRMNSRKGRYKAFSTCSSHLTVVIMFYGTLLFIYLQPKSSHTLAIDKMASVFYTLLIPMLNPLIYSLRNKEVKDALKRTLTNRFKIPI
Summary of the method: as §1

OR8K3 (Homo sapiens) = biological target: T7, OR8K3 (Homo sapiens) (UniProt Q8NH51)
T7 sequence (whole entry): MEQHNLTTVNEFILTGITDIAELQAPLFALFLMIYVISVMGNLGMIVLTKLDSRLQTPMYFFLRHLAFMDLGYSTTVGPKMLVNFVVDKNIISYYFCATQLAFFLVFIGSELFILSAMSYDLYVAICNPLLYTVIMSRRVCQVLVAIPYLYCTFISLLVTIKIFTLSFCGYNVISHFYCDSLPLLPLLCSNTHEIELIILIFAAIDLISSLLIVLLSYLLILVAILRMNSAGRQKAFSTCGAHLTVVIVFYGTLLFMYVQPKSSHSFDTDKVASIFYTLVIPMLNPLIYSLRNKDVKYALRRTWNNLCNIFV
Summary of the method: as §1

OR8K5 (Homo sapiens) = biological target: T8, OR8K5 (Homo sapiens) (UniProt Q8NH50)
T8 sequence (whole entry): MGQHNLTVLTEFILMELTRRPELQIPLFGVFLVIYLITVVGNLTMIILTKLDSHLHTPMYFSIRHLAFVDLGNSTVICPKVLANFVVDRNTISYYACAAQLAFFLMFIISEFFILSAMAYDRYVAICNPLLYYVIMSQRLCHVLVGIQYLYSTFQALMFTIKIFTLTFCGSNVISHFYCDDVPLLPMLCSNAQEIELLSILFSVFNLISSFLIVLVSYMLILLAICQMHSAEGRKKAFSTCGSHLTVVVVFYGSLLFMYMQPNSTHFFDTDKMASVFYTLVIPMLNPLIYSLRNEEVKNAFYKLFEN
Summary of the method: as §1

OR8S1 (Homo sapiens) = biological target: T9, OR8S1 (Homo sapiens) (UniProt Q8NH09)
T9 sequence (whole entry): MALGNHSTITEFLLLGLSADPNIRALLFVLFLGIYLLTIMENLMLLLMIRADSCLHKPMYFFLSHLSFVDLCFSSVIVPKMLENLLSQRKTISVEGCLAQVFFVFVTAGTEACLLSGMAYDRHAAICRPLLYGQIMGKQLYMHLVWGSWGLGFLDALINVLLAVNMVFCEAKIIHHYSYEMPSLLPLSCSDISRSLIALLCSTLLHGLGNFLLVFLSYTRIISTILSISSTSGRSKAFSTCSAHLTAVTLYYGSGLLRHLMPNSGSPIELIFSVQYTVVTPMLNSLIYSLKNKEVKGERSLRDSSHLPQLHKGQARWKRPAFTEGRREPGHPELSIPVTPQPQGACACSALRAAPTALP
Summary of the method: as §1

OR8U1 (Homo sapiens) = biological target: T10, OR8U1 (Homo sapiens) (UniProt Q8NH10)
T10 sequence (whole entry): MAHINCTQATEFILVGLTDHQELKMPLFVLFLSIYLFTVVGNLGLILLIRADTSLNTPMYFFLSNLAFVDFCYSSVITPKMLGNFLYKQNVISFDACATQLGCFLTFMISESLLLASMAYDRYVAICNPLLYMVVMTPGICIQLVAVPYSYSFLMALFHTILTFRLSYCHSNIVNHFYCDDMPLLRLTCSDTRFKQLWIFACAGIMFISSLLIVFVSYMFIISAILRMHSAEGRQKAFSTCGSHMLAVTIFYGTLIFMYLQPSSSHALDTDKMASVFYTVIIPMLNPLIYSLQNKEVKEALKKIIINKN
Summary of the method: as §1

OR8U3 (Homo sapiens) = biological target: T11, OR8U3 (Homo sapiens) (UniProt Q8NH85)
T11 sequence (whole entry): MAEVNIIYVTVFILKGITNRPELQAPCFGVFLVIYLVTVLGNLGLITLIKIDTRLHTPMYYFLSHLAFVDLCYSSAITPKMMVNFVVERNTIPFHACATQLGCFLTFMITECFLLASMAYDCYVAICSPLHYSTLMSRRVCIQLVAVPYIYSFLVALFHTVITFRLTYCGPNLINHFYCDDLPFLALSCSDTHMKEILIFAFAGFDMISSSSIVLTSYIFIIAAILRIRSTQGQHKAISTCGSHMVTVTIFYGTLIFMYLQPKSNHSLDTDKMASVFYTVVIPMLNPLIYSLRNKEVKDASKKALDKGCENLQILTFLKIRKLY
Summary of the method: as §1

OR8U8 [1] = test system: T12, OR8U8
T12 sequence (whole entry): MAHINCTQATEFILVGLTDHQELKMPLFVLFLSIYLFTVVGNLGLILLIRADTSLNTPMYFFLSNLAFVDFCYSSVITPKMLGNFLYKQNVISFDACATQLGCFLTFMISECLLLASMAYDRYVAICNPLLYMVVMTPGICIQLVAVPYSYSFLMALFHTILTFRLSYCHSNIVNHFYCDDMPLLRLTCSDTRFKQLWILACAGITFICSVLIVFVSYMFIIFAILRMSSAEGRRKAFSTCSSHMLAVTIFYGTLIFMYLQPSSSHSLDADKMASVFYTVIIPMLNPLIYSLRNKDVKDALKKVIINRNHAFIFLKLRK
Summary of the method: as §1

OR8U8 [2] = test system: T13, OR8U8; remark: listed apart in the source
T13 sequence (whole entry): T12 sequence (whole entry) with H20R, C112S, R165C
Summary of the method: as §1

OR8U9 (Homo sapiens) = biological target: T14, OR8U9 (Homo sapiens) (UniProt P0C7N5)
T14 sequence (whole entry): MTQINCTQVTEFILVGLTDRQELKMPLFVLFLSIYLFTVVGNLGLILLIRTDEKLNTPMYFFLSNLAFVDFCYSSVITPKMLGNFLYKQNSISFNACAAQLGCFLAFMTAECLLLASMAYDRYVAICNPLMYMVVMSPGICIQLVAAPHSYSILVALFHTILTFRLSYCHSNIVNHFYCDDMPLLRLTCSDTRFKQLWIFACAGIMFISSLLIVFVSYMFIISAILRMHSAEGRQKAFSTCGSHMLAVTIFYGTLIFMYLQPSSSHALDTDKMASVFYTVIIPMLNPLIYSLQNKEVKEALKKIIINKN
Summary of the method: as §1

OR8U9 T2A Q3H Q293R = test system: T15, OR8U9 T2A Q3H Q293R
T15 sequence (whole entry): T14 sequence (whole entry) with T2A, Q3H, Q293R
Summary of the method: as §1

OR8U9 = test system: T16, OR8U9
T16 sequence (whole entry): T14 sequence (whole entry) with Q293R
Summary of the method: as §1

OR9A2 (Homo sapiens) = biological target: T17, OR9A2 (Homo sapiens) (UniProt Q8NGT5)
T17 sequence (whole entry): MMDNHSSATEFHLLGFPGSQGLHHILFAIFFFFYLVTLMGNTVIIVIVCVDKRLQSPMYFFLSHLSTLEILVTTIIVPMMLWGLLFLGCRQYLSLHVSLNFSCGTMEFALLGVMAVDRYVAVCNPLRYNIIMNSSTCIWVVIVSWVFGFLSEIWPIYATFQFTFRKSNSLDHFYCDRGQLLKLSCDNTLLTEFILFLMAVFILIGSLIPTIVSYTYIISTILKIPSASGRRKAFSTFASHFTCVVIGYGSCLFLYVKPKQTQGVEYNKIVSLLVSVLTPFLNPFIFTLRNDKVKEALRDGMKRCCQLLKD
Summary of the method: as §1

OR9A2 C304Y = test system: T18, OR9A2 C304Y
T18 sequence (whole entry): T17 sequence (whole entry) with C304Y
Summary of the method: as §1

OR8J2 (Homo sapiens) = OR8J2 (Homo sapiens) (UniProt Q8NGG1)
Summary of the method: as §1

OR8U8 (Homo sapiens) = biological target: T19, OR8U8 (Homo sapiens) (UniProt P0C7N1)
T19 sequence (whole entry): T12 sequence (whole entry) with I109V, C112S
Summary of the method: as §1

Measured: odorant receptor agonist call

Chain of OR8J2 (Homo sapiens) (Q8NGG1 whole entry): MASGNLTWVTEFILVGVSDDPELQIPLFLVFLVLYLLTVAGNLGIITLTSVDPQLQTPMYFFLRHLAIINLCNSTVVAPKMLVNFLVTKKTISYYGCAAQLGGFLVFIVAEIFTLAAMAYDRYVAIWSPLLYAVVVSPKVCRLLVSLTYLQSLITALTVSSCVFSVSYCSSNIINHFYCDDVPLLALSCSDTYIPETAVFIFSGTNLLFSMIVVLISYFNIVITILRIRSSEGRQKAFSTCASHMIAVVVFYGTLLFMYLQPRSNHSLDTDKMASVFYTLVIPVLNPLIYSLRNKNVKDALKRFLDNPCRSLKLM

CC1=NC(C)C(C)S1 (stereo not drawn)
not listed: OR8J2 (Homo sapiens) | OR8U8 (Homo sapiens)
inactive: all other assays above

O=C1CCOc2ccccc21
inactive: OR8K5 (Homo sapiens)
active: OR8U3 (Homo sapiens)

O=c1ccc2ccccc2o1
inactive: OR8K5 (Homo sapiens)
active: OR8U3 (Homo sapiens)

CC(=O)c1c(C)c([N+](=O)[O-])c(C(C)(C)C)c([N+](=O)[O-])c1C
not listed: OR8J1 | OR8J3 E4V | OR8U8 [1] | OR8U8 [2] | OR8U9 T2A Q3H Q293R | OR8U9 | OR9A2 C304Y
inactive: all other assays above

CCC1OC(C)=C(O)C1=O (stereo not drawn)
not listed: OR8J2 (Homo sapiens) | OR8U8 (Homo sapiens)
inactive: all other assays above

CCCCCC(=O)C(C)C(C)=O (stereo not drawn)
not listed: OR8J1 | OR8J3 E4V | OR8U8 [1] | OR8U8 [2] | OR8U9 T2A Q3H Q293R | OR8U9 | OR9A2 C304Y | OR8J2 (Homo sapiens)
inactive: all other assays above

CCCCCC(S)C(C)CO (stereo not drawn)
not listed: OR8J1 | OR8J3 E4V | OR8U8 [1] | OR8U8 [2] | OR8U9 T2A Q3H Q293R | OR8U9 | OR9A2 C304Y | OR8J2 (Homo sapiens)
inactive: all other assays above

CC(CO)CS (stereo not drawn)
not listed: OR8J1 | OR8J3 E4V | OR8U8 [1] | OR8U8 [2] | OR8U9 T2A Q3H Q293R | OR8U9 | OR9A2 C304Y | OR8J2 (Homo sapiens)
inactive: all other assays above

CCC(S)C(C)CO (stereo not drawn)
not listed: OR8J1 | OR8J3 E4V | OR8U8 [1] | OR8U8 [2] | OR8U9 T2A Q3H Q293R | OR8U9 | OR9A2 C304Y | OR8J2 (Homo sapiens)
inactive: all other assays above

CCCCC(S)C(C)CO (stereo not drawn)
not listed: OR8J1 | OR8J3 E4V | OR8U8 [1] | OR8U8 [2] | OR8U9 T2A Q3H Q293R | OR8U9 | OR9A2 C304Y | OR8J2 (Homo sapiens)
inactive: all other assays above
